Results from ChEMBL document CHEMBL1147131, “Investigation of the lactam side chain length necessary for optimal indenoisoquinoline topoisomerase I inhibition and cytotoxicity in human cancer cell cultures” (J Med Chem, 2007).
Values belong to the compound of their own block, whether it stands above or below them. Activity calls are given as the source filed them. No cut-off for these calls is given here.

Legend:
[1] = Cytotoxicity against human DU145 cells; assay type: cell-based; settings: DU-145 cells
[2] = Cytotoxicity against human SN12C cells; assay type: cell-based
[3] = biological target: T1, DNA topoisomerase 1 (Homo sapiens) (UniProt P11387); assay: Inhibition of human recombinant topoisomerase 1-mediated DNA cleavage after 30 mins
T1 sequence (whole entry): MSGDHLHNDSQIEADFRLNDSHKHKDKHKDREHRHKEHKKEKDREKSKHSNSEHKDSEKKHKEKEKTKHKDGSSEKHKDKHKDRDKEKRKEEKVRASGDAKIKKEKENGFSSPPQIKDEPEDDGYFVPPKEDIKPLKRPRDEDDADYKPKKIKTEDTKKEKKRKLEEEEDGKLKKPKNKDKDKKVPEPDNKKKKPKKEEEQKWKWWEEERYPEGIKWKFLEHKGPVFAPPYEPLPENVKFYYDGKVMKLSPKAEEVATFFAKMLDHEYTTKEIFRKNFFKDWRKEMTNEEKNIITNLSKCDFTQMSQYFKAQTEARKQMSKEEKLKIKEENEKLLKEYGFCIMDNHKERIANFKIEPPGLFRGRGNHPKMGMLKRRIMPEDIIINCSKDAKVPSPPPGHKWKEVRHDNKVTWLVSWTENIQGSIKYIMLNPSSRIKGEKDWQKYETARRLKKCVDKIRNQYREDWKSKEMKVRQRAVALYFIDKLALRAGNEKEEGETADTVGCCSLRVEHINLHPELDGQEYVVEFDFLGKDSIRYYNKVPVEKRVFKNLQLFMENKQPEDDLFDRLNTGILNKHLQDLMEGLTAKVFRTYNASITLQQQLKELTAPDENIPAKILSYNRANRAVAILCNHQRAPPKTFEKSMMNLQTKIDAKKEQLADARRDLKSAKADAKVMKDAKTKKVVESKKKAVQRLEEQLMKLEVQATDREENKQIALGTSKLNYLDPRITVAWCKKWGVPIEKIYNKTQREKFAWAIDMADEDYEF
In short: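 Human recombinant Top1 purified from baculovirus. Substrate: 161 bp PvuII/HindIII fragment of pBluescript SK(−), 3′-end labeled at the HindIII site by Klenow fill-in with [α-32P]-dGTP. About 50,000 dpm per reaction, incubated with Top1 plus drug for 30 min at 22 °C. Stopped with SDS (0.5% final). Run on denaturing 16% polyacrylamide/7 M urea gels and phosphorimaged. Cleavage scored semi-quantitatively (+ scale) against the parent indenoisoquinoline.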

[4] = Cytotoxicity against human […] cells; assay type: cell-based
[5] = Cytotoxicity against human UACC62 cells; assay type: cell-based; settings: UACC-62 cells
[6] = Cytotoxicity against human HOP62 cells; assay type: cell-based; settings: HOP-62 cells
[7] = Cytotoxicity against human HCT116 cells; assay type: cell-based; settings: HCT-116 cells
SF-268 = assay: Cytotoxicity against human SF268 cells; assay type: functional
[8] = Cytotoxicity against human OVCAR-3 cells; assay type: cell-based

Activity [3]: inactive
Compound: CC(C)(C)OC(=O)NCCCCCCCCn1c2c(c3ccccc3c1=O)C(=O)c1ccccc1-2
GI50 [1]: > 50.1 µM | GI50 [2]: > 50.1 µM | GI50 [4]: > 50.1 µM | GI50 [5]: 15.5 µM | GI50 [6]: 10.7 µM | GI50 [7]: 25.7 µM | GI50 (SF-268): 8.71 µM

Activity [3]: inactive
Compound: O=C1c2ccccc2-c2c1c1ccccc1c(=O)n2CCc1ccccn1
GI50 [1]: 74.1 µM | GI50 [2]: 77.6 µM | GI50 [4]: 5.13 µM | GI50 [5]: 27.5 µM | GI50 [6]: 21.4 µM | GI50 [8]: > 100 µM | GI50 (SF-268): 17.4 µM

Activity [3]: inactive
Compound: Nn1c2c(c3ccccc3c1=O)C(=O)c1ccccc1-2
GI50 [1]: > 50.1 µM | GI50 [2]: > 50.1 µM | GI50 [4]: > 50.1 µM | GI50 [5]: > 50.1 µM | GI50 [6]: 24.5 µM | GI50 [8]: > 50.1 µM | GI50 [7]: > 50.1 µM | GI50 (SF-268): 28.2 µM

Activity [3]: inactive
Compound: O=C1c2ccccc2-c2c1c1ccccc1c(=O)n2Cc1ccccn1
GI50 [1]: 13.5 µM | GI50 [2]: 28.2 µM | GI50 [4]: 3.09 µM | GI50 [5]: 10.7 µM | GI50 [6]: 11.2 µM | GI50 [8]: 13.8 µM | GI50 (SF-268): 12.3 µM

Compound: NCCCn1c2c(c3ccccc3c1=O)C(=O)c1ccccc1-2
GI50 [1]: 0.22 µM | GI50 [2]: 0.16 µM | GI50 [4]: 0.78 µM | GI50 [5]: 0.26 µM | GI50 [6]: 0.2 µM | GI50 [8]: 1.38 µM | GI50 [7]: 0.18 µM | GI50 (SF-268): 0.25 µM

Compound: CC(C)(C)OC(=O)NCCCCCCCCCCCCn1c2c(c3ccccc3c1=O)C(=O)c1ccccc1-2
GI50 [1]: 91.2 µM | GI50 [2]: > 100 µM | GI50 [4]: > 100 µM | GI50 [5]: 27.5 µM | GI50 [6]: 32.4 µM | GI50 [8]: > 100 µM | GI50 [7]: > 100 µM | GI50 (SF-268): 20.4 µM

Compound: NCCCCCCCCCCCn1c2c(c3ccccc3c1=O)C(=O)c1ccccc1-2
GI50 [1]: 4.57 µM | GI50 [2]: 2 µM | GI50 [4]: 11 µM | GI50 [5]: 1.7 µM | GI50 [6]: 2.19 µM | GI50 [8]: 2.09 µM | GI50 [7]: 1.91 µM | GI50 (SF-268): 2.04 µM

Compound: O=C1c2ccccc2-c2c1c1ccccc1c(=O)n2Cc1cccnc1
GI50 [1]: 13.8 µM | GI50 [2]: 13.8 µM | GI50 [4]: 42.7 µM | GI50 [5]: 8.71 µM | GI50 [6]: 7.59 µM | GI50 [8]: 13.8 µM | GI50 (SF-268): 6.76 µM

Compound: COc1cc2c3c(n(CCCNCCCNCCN)c(=O)c2cc1OC)-c1cc2c(cc1C3=O)OCO2
GI50 [1]: 52 µM | GI50 [2]: 20 µM | GI50 [4]: 38 µM | GI50 [5]: 37 µM | GI50 [8]: 20 µM | GI50 [7]: 23 µM

Compound: CC[C@@]1(O)C(=O)OCc2c1cc1n(c2=O)Cc2cc3ccccc3nc2-1 [CAMPTOTHECIN]
GI50 [4]: 0.04 µM | GI50 (SF-268): 0.01 µM

Activity [3]: inactive
Compound: CC(C)(C)OC(=O)NCCCCCCCCCCn1c2c(c3ccccc3c1=O)C(=O)c1ccccc1-2
GI50 [1]: 97.7 µM | GI50 [2]: > 100 µM | GI50 [4]: > 100 µM | GI50 [5]: 43.6 µM | GI50 [6]: 28.8 µM | GI50 [8]: > 100 µM | GI50 [7]: 60.3 µM | GI50 (SF-268): 42.7 µM

Activity [3]: inactive
Compound: NCCCCCn1c2c(c3ccccc3c1=O)C(=O)c1ccccc1-2
GI50 [1]: 0.347 µM | GI50 [2]: 0.398 µM | GI50 [4]: 1.35 µM | GI50 [5]: 1.35 µM | GI50 [6]: 0.288 µM | GI50 [8]: 0.708 µM | GI50 [7]: 0.2 µM | GI50 (SF-268): 0.871 µM

Compound: NCCCCCCn1c2c(c3ccccc3c1=O)C(=O)c1ccccc1-2
GI50 [1]: 0.603 µM | GI50 [2]: 1.32 µM | GI50 [4]: 2.04 µM | GI50 [5]: 1.62 µM | GI50 [6]: 1.29 µM | GI50 [8]: 2 µM | GI50 [7]: 0.912 µM | GI50 (SF-268): 1.23 µM

Activity [3]: inactive
Compound: O=C1c2ccccc2-c2c1c1ccccc1c(=O)n2CCc1cccnc1
GI50 [1]: 81.3 µM | GI50 [2]: > 100 µM | GI50 [4]: 4.57 µM | GI50 [5]: 89.1 µM | GI50 [6]: 28.8 µM | GI50 [8]: > 100 µM | GI50 (SF-268): 27.5 µM

Compound: COc1cc2c3c(n(CCCNCCNCCCN)c(=O)c2cc1OC)-c1cc2c(cc1C3=O)OCO2
GI50 [1]: 4.6 µM | GI50 [2]: 1.7 µM | GI50 [4]: 3.4 µM | GI50 [5]: 1.9 µM | GI50 [6]: 2.9 µM | GI50 [8]: 8.1 µM | GI50 [7]: 1.3 µM

Compound: CC(C)(C)OC(=O)NCCCCCCCCCn1c2c(c3ccccc3c1=O)C(=O)c1ccccc1-2
GI50 [1]: > 100 µM | GI50 [2]: 77.6 µM | GI50 [4]: > 100 µM | GI50 [5]: 17.4 µM | GI50 [6]: 24.5 µM | GI50 [8]: 28.8 µM | GI50 (SF-268): 17.8 µM

Compound: NCCCCCCCCn1c2c(c3ccccc3c1=O)C(=O)c1ccccc1-2
GI50 [1]: 3.39 µM | GI50 [2]: 3.47 µM | GI50 [4]: 5.62 µM | GI50 [5]: 3.8 µM | GI50 [6]: 2.14 µM | GI50 [8]: 3.47 µM | GI50 [7]: 1.66 µM | GI50 (SF-268): 2.82 µM

Compound: COc1cc2c3c(n(CCCNCCCNCCCN)c(=O)c2cc1OC)-c1cc2c(cc1C3=O)OCO2
GI50 [1]: > 100 µM | GI50 [2]: 33 µM | GI50 [4]: 68 µM | GI50 [5]: 44 µM | GI50 [8]: 0.88 µM | GI50 [7]: 43 µM

Compound: NCCCCCCCCCCCCn1c2c(c3ccccc3c1=O)C(=O)c1ccccc1-2
GI50 [1]: 19.1 µM | GI50 [2]: 13.5 µM | GI50 [4]: 19.5 µM | GI50 [5]: 14.8 µM | GI50 [6]: 17 µM | GI50 [8]: 17.8 µM | GI50 (SF-268): 18.2 µM

Compound: NCCCCn1c2c(c3ccccc3c1=O)C(=O)c1ccccc1-2
GI50 [1]: 0.01 µM | GI50 [2]: 0.04 µM | GI50 [4]: 0.84 µM | GI50 [5]: 0.05 µM | GI50 [6]: 0.08 µM | GI50 [8]: 0.52 µM | GI50 [7]: 0.1 µM | GI50 (SF-268): 0.1 µM

Compound: CC(C)(C)OC(=O)NCCCCCCCCCCCn1c2c(c3ccccc3c1=O)C(=O)c1ccccc1-2
GI50 [1]: 91.2 µM | GI50 [2]: > 100 µM | GI50 [4]: > 100 µM | GI50 [5]: 24 µM | GI50 [6]: 20.9 µM | GI50 [8]: 70.8 µM | GI50 [7]: 35.5 µM | GI50 (SF-268): 29.5 µM

Activity [3]: inactive
Compound: CC(C)(C)OC(=O)NCCCCCCCn1c2c(c3ccccc3c1=O)C(=O)c1ccccc1-2
GI50 [1]: 31.6 µM | GI50 [2]: 74.1 µM | GI50 [4]: 81.3 µM | GI50 [5]: 20 µM | GI50 [8]: 33.9 µM | GI50 [7]: 17.4 µM | GI50 (SF-268): 20.9 µM

Activity [3]: inactive
Compound: NCCCCCCCn1c2c(c3ccccc3c1=O)C(=O)c1ccccc1-2
GI50 [1]: 0.832 µM | GI50 [2]: 1.66 µM | GI50 [4]: 2.24 µM | GI50 [5]: 2 µM | GI50 [6]: 1.2 µM | GI50 [8]: 1.7 µM | GI50 [7]: 1.26 µM | GI50 (SF-268): 1.78 µM

Compound: NCCn1c2c(c3ccccc3c1=O)C(=O)c1ccccc1-2
GI50 [1]: 0.76 µM | GI50 [2]: 0.49 µM | GI50 [4]: 0.92 µM | GI50 [5]: 0.92 µM | GI50 [6]: 0.62 µM | GI50 [8]: 0.71 µM | GI50 [7]: 0.27 µM | GI50 (SF-268): 0.21 µM

Activity [3]: inactive
Compound: NCCCCCCCCCCn1c2c(c3ccccc3c1=O)C(=O)c1ccccc1-2
GI50 [1]: 3.47 µM | GI50 [2]: 3.31 µM | GI50 [4]: 11.7 µM | GI50 [5]: 13.8 µM | GI50 [6]: 4.79 µM | GI50 [8]: 10.7 µM | GI50 [7]: 2.75 µM | GI50 (SF-268): 1.82 µM

Activity [3]: inactive
Compound: NCCCCCCCCCn1c2c(c3ccccc3c1=O)C(=O)c1ccccc1-2
GI50 [1]: 6.03 µM | GI50 [2]: 8.51 µM | GI50 [4]: 9.55 µM | GI50 [5]: 9.33 µM | GI50 [6]: 6.76 µM | GI50 [8]: 9.55 µM | GI50 [7]: 6.46 µM | GI50 (SF-268): 9.77 µM

Compound: COc1cc2c3c(n(C)c(=O)c2cc1OC)-c1cc2c(cc1C3=O)OCO2
GI50 [4]: 96 µM

Compound: COc1cc2c3c(n(CCCNCCNCCN)c(=O)c2cc1OC)-c1cc2c(cc1C3=O)OCO2
GI50 [1]: 1.2 µM | GI50 [2]: 2.5 µM | GI50 [4]: 2.7 µM | GI50 [5]: 2.6 µM | GI50 [6]: 2.8 µM | GI50 [8]: 1.7 µM | GI50 [7]: 0.9 µM
